How the values were obtained:
[1] = target: Sodium channel protein type 5 subunit alpha (cardiac sodium channel) (Rattus norvegicus, UniProt P15389); experiment: in vitro; conditions: sodium channel from cardiac myocytes, probe [3H]batrachotoxin ([3H]BTX)
[2] = tested on: Felis catus; experiment: Effective refractory period (ERP) after iv administration to anesthetized, acutely infarcted cats at 1 mg/kg; format: functional
How it was run: (§1)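 Anesthetized cats given a slow iv bolus, with single-stage LAD occlusion 10 min later. Stimulating current raised until fibrillation; three baseline sequences about 15 min apart. Pacing repeated every 15 min for 2 h after occlusion, then every 30 min, for 5 h in total. Values are the mean maximum change over 5 h in VFT (mamps) or ERP (ms); cardioversion at 14–50 J.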

[3] = tested on: Canis familiaris; experiment: Minimal effective dose that resulted in significant reduction in PVC frequency in conscious dogs by po administration after 24 hours of coronary artery ligation; format: functional; conditions: Canis lupus familiaris, read-out: MED
How it was run: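 Dogs (8.0–19.1 kg) underwent LAD occlusion under halothane anesthesia with Holter electrodes. 24 h after occlusion, animals with PVCs exceeding 50% of heart rate were dosed orally by gavage with agent in water (n = 4 per group). Holter recorded 1 h before and 12–24 h after dosing.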

[4] = tested on: Cavia porcellus; experiment: In vivo index of cardiac contractility using paced guinea pig model; format: functional
How it was run: (§2)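 Guinea pig paced in vivo model. Hemodynamics recorded in normal sinus rhythm; ERP measured during brief pacing at baseline and 10 min after dosing. Bolus of 1 mL/kg via left ventricular catheter for doses <10 mg/kg; higher doses infused over 1 min. Cumulative dosing every 15 min up to the maximally tolerated dose (dP/dt reduced >50%). ED20 (ERP +20 ms) and dP/dt20 (20% drop in LV pressure-rise rate) derived by linear regression of individual dose-response curves.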

[5] = tested on: Cavia porcellus; experiment: Minimal effective dose that resulted in significant delay in the onset of arrhythmias in guinea pig with iv administration of aconitine hydrochloride; format: functional; conditions: read-out: MED
How it was run: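 Guinea pigs (n = 6 per dose, parallel groups) received agent or saline iv (1 mL/kg) 10 min before a lethal aconitine hydrochloride challenge (34 μg/kg iv). Times to first PVC, sustained VT and VF (>15 s) were recorded and compared with concurrent controls by one-way ANOVA. MED taken from an ascending semilogarithmic dose escalation as the dose giving significant delay in arrhythmia onset.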

[6] = tested on: Felis catus; experiment: Ventricular fribrillation threshold (VFT) after iv administration to anesthetized, acutely infarcted cats at 1 mg/kg; format: functional, Heart
How it was run: as §1

[7] = tested on: Cavia porcellus; experiment: Effective dose in vivo for cardiac refractoriness (ERP) using paced guinea pig model; format: functional
How it was run: as §2

[8] = tested on: Felis catus; experiment: Effective refractory period (ERP) after iv administration to anesthetized, acutely infarcted cats at 0.03 mg/kg; format: functional
How it was run: as §1

[9] = tested on: Felis catus; experiment: Ventricular fribrillation threshold (VFT) after iv administration to anesthetized, acutely infarcted cats at 0.03 mg/kg; format: functional, Heart
How it was run: as §1

[10] = tested on: Felis catus; experiment: Effective refractory period (ERP) after iv administration to anesthetized, acutely infarcted cats at 0.3 mg/kg; format: functional
How it was run: as §1

[11] = tested on: Felis catus; experiment: Ventricular fribrillation threshold (VFT) after iv administration to anesthetized, acutely infarcted cats at 0.3 mg/kg; format: functional, Heart
How it was run: as §1

[12] = tested on: Felis catus; experiment: Effective refractory period (ERP) after iv administration to anesthetized, acutely infarcted cats at x mg/kg; format: functional
How it was run: as §1

[13] = tested on: Felis catus; experiment: Ventricular fribrillation threshold (VFT) after iv administration to anesthetized, acutely infarcted cats at 3 mg/kg; format: functional, Heart
How it was run: as §1

[14] = tested on: Felis catus; experiment: Ventricular fribrillation threshold (VFT) after iv administration to anesthetized, acutely infarcted cats at 5 mg/kg; format: functional, Heart
How it was run: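 Anesthetized cats received a slow iv bolus of test agent, followed 10 min later by single-stage LAD occlusion. Before dosing, VFT was measured three times about 15 min apart as baseline, raising the stimulating current until fibrillation was induced. After occlusion, pacing was repeated every 15 min for 2 h, then every 30 min, to 5 h. The value is the mean maximum VFT change (mamps) over 5 h.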

[15] = tested on: Felis catus; experiment: Effective refractory period (ERP) after iv administration to anesthetized, acutely infarcted cats at 3 mg/kg; format: functional
How it was run: as §1

Sodium channel protein type 5 subunit alpha (cardiac sodium channel), sequence (P15389 whole entry): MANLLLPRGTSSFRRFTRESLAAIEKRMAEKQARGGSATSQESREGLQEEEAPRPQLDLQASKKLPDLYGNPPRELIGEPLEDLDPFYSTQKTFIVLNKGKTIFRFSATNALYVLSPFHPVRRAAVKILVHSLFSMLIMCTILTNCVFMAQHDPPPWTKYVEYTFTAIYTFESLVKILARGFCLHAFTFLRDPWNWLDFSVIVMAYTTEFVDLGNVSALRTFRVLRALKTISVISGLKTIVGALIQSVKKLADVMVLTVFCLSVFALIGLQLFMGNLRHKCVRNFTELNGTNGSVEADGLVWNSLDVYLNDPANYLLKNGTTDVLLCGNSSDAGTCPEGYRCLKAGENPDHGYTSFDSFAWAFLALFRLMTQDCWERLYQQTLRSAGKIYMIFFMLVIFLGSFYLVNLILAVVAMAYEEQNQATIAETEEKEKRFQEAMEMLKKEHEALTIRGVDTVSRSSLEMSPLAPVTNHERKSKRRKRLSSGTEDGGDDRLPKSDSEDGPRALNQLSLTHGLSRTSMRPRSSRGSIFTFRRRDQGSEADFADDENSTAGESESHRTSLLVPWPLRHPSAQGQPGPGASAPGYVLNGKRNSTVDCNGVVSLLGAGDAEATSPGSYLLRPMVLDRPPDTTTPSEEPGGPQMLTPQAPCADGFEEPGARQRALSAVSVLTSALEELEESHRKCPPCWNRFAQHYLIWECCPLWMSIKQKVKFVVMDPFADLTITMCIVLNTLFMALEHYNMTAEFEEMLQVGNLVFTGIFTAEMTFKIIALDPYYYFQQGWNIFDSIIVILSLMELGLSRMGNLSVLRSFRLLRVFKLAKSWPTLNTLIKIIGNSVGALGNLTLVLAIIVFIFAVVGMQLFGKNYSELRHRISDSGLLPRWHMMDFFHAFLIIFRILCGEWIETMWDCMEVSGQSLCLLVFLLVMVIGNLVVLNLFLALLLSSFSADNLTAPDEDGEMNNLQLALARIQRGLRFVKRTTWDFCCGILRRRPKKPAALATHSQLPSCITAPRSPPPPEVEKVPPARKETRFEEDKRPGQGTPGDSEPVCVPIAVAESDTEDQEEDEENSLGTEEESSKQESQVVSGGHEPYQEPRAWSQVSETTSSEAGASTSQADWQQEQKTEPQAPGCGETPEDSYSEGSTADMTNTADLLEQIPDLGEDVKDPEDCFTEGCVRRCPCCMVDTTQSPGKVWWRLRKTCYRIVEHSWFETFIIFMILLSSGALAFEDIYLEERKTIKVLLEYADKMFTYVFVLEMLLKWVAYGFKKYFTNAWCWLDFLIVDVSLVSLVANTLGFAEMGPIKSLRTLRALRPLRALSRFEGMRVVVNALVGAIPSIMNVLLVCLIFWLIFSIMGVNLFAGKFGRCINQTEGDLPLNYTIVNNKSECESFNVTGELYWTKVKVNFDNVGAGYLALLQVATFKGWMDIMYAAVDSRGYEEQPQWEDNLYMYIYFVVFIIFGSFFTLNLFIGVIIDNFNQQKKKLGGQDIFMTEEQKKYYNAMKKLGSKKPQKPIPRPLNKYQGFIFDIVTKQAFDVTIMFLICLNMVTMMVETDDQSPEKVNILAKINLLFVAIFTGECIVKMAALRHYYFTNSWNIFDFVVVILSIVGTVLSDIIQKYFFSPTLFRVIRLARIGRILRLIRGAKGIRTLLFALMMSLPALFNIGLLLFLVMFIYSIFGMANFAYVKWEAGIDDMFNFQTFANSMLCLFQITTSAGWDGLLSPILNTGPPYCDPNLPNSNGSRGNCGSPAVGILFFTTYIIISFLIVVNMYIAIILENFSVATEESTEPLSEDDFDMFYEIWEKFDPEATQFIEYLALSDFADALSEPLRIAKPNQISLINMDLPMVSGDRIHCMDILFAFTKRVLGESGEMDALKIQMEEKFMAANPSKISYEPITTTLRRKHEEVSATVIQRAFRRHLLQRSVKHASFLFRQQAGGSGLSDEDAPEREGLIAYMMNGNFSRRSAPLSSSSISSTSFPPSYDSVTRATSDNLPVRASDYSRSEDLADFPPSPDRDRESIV

Row | SMILES | inhibition at 10 µM [1] [%] | ERP [2] [ms] | minimal effective dose [3] [mg/kg] | dP/dt20 [4] [mg/kg] | minimal effective dose [5] [mg/kg] | VFT [6] [mA] | ED20 [7] [mg/kg] | ERP [8] [ms] | VFT [9] [mA] | ERP [10] [ms] | VFT [11] [mA] | ERP [12] [ms] | VFT [13] [mA] | VFT [14] [mA] | ERP [15] [ms]
1 | CCC1=NC(c2ccccc2)c2ccccc2CN1C.Cl (centres undefined) | 50 | 13 | 10 | 0.8 | 3 | 84 | 0.6 |  |  |  |  |  |  |  | 
2 | CN1Cc2ccccc2C(c2ccccc2)N=C1CCc1ccccc1.Cl (centres undefined) |  | 61 | 3 | 0.02 | < 3 | 95 | 0.04 |  |  |  |  |  |  |  | 
3 | CN(CCOc1ccc(NS(C)(=O)=O)cc1)CCc1ccc(NS(C)(=O)=O)cc1 [DOFETILIDE] |  |  |  |  |  |  |  | 85 | 43 |  |  |  |  |  | 
4 | CCC1=N[C@H](c2ccccc2)c2ccccc2CN1C.Cl | 42 |  | 10 | 0.3 | 3 |  | 0.3 |  |  | 16 | 63 |  |  |  | 
5 | CCC1=NC(C)(c2ccccc2)c2ccccc2CN1C.O=C(O)/C=C/C(=O)O (centres undefined) | 60 |  | 10 | 1.2 | < 3 |  | 0.7 |  |  |  |  | 78 | 81 |  | 
6 | CC(C)N(CCC(C(N)=O)(c1ccccc1)c1ccccn1)C(C)C (centres undefined) [DISOPYRAMIDE] | 17 |  | 40 | 0.03 | 1 |  | 0.2 |  |  |  |  | 26 |  | 73 | 
7 | CN1Cc2ccccc2[C@H](c2ccccc2)N=C1CCc1ccccc1.Cl |  | 21 | 10 | 0.02 | 0.1 | 82 | 0.02 |  |  |  |  |  |  |  | 
8 | O=C(NCC1CCCCN1)c1cc(OCC(F)(F)F)ccc1OCC(F)(F)F (centres undefined) [FLECAINIDE] | 74 |  | 10 | 1.8 | 3 |  | 12.8 |  |  |  |  |  | 30 |  | 5

Reference: ChEMBL document CHEMBL1126878, “4,5-Dihydro-1-phenyl-1H-2,4-benzodiazepines: novel antiarrhythmic agents” (J Med Chem, 1993)
